About 770 (0.79%) of roughly 97,000 compounds were called active.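 Rule for the calls: active = inhibition above the screen-wide mean plus 3 SD (cut at about 35% in these data); inactive = the rest.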 Shown is part of a subset that was picked to be rich in actives.
The compounds below were run against Protein Rev (Human immunodeficiency virus type 1 group M subtype B (isolate WMJ22)) (UniProt P05866) (assay: HIV-1 Rev-RRE binding inhibitors, primary screen, biochemical, FRET, protein-RNA interaction (AID 704;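 note: 0% = median DMSO wells and 100% = median Neomycin B control wells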)). Details: Rev peptide-RRE RNA binding, at 8 µM, stronger effect = higher value.
Outline: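 Test system: Cy5-tagged RRE RNA duplex with fluorescein-tagged Rev peptide; Probe or stimulus: labelled Rev peptide; Schedule: 5 min preincubation and 15 min binding, 25 °C; Signal: FRET fluorescence readout; Evaluation: % inhibition from 671/540 nm acceptor-to-donor ratio, scaled between controls; Control set: DMSO and neomycin B.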

Chain of Protein Rev (Human immunodeficiency virus type 1 group M subtype B (isolate WMJ22)) (P05866 whole entry, looked up): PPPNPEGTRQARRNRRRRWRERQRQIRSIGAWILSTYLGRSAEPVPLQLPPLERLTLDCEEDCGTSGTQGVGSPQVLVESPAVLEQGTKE

SMILES	inhibition
CC(=O)Nc1ccc(OCC(O)CN2CCN(c3ccccc3Cl)CC2)cc1 (stereo not given)	-0.14% (inactive)
CCOC(=O)C1=C(C)Nc2sc(C(=O)c3ccc(Br)cc3)c(N)c2C1c1ccc(C(=O)OC)cc1 (stereo not given)	7.08% (inactive)
COc1cc(C(=O)NC(=S)NCc2ccco2)cc(OC)c1OC	-0.1% (inactive)
CN(C)CCCn1c(N)c(C#N)c2nc(C#N)c(C#N)nc21	44.4% (active)
COc1cccc2c1OCC(C(=O)NCc1ccc(Cl)cc1Cl)=C2	10.5% (inactive)
Cc1ccc(-n2nc3cc(C)c(NC(=O)c4cccnc4)cc3n2)cc1	6.32% (inactive)
Cc1ccc(Cc2cnc(NC(=O)/C(C#N)=C/c3ccc(-c4cccc([N+](=O)[O-])c4)o3)s2)cc1	5.73% (inactive)
COc1ccc(C(=O)N2CC3(C)CC2CC(C)(C)C3)cc1OC (stereo not given)	1.95% (inactive)
Cn1c(SCC(=O)N2CCCc3ccccc32)nc2ccccc2c1=O	3.69% (inactive)
CN1/C(=C\C=C2\N=C(c3ccc(F)cc3)OC2=O)C(C)(C)c2ccccc21	48.7% (active)
COc1ccc(-c2nn(C)c(=O)c3ccccc23)cc1NC(=O)COc1ccccc1	0.74% (inactive)
N#Cc1c(N)n(CCOC(=O)c2ccc(Cl)cc2)c2nc3ccccc3nc12	7.97% (inactive)
Cc1cccc(N(CC(=O)Nc2ccc(-c3nc4ccc(C)cc4s3)cc2)S(C)(=O)=O)c1	1.45% (inactive)
CC(=O)Nc1cccc(Oc2cc(C#N)c(C#N)cc2N2CCOCC2)c1	5.35% (inactive)
CCN(CC)c1ccc(NC(=O)c2ccc(Cl)nc2)cc1	-7.72% (inactive)
Cc1cccn2c(=O)c(/C=C3\SC(=S)N(CC(C)C)C3=O)c(NCCCOC(C)C)nc12	73.4% (active)
CCC(C)n1c(-c2cc(OC)c(OC)c(OC)c2)nc2nc3ccccc3nc21 (stereo not given)	2.36% (inactive)
COC(=O)C1=C(C)OC(N)=C(C#N)C1c1cc(OC)ccc1OC (stereo not given)	9.18% (inactive)
COc1cnc(SCc2ccc(Cl)c(Cl)c2)nc1Cl	10% (inactive)
CCOCCOCCC(C(=O)O)P(=O)(c1ccccc1)c1ccccc1 (stereo not given)	0.47% (inactive)
CCOC(=O)c1cc2n(c1C)-c1ccccc1C2=O	7.43% (inactive)
CN(c1ccccc1)c1ccc(/C=c2\s/c(=C(/C#N)C(=O)C(C)(C)C)n(Cc3ccco3)c2=O)cc1	117% [fluorescence artefact?] (active)
CC(CN1CCOCC1)c1ccccc1 (stereo not given)	10.4% (inactive)

SMILES	inhibition
O=C1COc2ccc(NC(=O)N3CCN(c4ccc(F)cc4)CC3)cc2N1	5.12% (inactive)
COc1ccc([N+](=O)[O-])cc1NC(=O)CCc1ccccc1	1.01% (inactive)
O=C(C1=C(O)C(=O)N(Cc2ccccc2)C1c1ccco1)c1ccco1 (stereo not given)	0.29% (inactive)
Cc1cc(C)n(C(=O)CCNC(=O)c2ccccc2Cl)n1	4.01% (inactive)
N#CC1=C(N)C(C#N)(C#N)[C@H](c2ccsc2)[C@H]2COCC=C12	35.5% (inactive)
COc1cc(N2CCCC2)c(OC)cc1/C=C(/C#N)c1cccc(Br)c1	115% [fluorescence artefact?] (active)
CC1=NN(Cc2ccccc2)C(=O)/C1=C/c1ccc(N(C)C)cc1	13.1% (inactive)
COc1cc(/C=C(\C#N)c2nc3c(s2)CC(C)CC3)ccc1O (stereo not given)	66% (active)
O=c1c2ccccc2nc2n1C(CSCc1cccc(C(F)(F)F)c1)CS2 (stereo not given)	5.83% (inactive)
COc1nc(NC2CCCCC2)nc(N2CCCCCC2)n1	2.85% (inactive)
Cc1cc(OCCOc2cccc3cccnc23)c(C)cc1Cl	17.3% (inactive)
CCCCCCn1c(CN2CCCC(C)C2)nc2c1c(=O)n(C)c(=O)n2C (stereo not given)	7.64% (inactive)
CCN(CC)C(=O)CSc1ncnc2c1cnn2-c1ccccc1	9.25% (inactive)
CCN1CC=C2C(C#N)=C(N)C(C#N)(C#N)[C@H](c3ccoc3)[C@H]2C1	61.7% (active)
CCCCCCc1cc2cc(-c3nnc(-c4ccccc4)o3)c(=O)oc2cc1O	136% [fluorescence artefact?] (active)
COC(=O)c1c(-c2cccs2)csc1NC(=O)CSc1ncnc2sc(C)c(C)c12	6.95% (inactive)
CCS(=O)(=O)Nc1ccc(C2=NN(S(=O)(=O)c3ccc(F)cc3)C(c3ccco3)C2)cc1 (stereo not given)	3.07% (inactive)
CC(=O)Nc1ccc(S(=O)(=O)N2CCN(C(=O)c3ccccc3F)CC2)cc1	4.25% (inactive)
N#CCSc1nc2c(c(=O)n1Cc1ccccc1)C1(CCCC1)Cc1ccccc1-2	23.3% (inactive)
Fc1ccccc1/C=C1\CCCC2=C1Nc1ncnn1C2c1ccccc1F (stereo not given)	9.16% (inactive)
COc1ccc(-n2nc(C(=O)NCC(=O)Nc3cccc(C)n3)c3ccccc3c2=O)cc1	6.83% (inactive)
Cc1ccc(-c2noc(CSc3nnc(-c4ccncc4)n3-c3ccc(F)cc3)n2)cc1	1.43% (inactive)
